Measurements taken from ChEMBL document CHEMBL4229495 (Bioorg Med Chem, 2018).

Experiments:
[1] = molecular target: T1, Tyrosyl-DNA phosphodiesterase 1 (Homo sapiens, UniProt Q9NUW8); assay: Inhibition of recombinant Tdp1 (unknown origin) using 5'-(5,6 FAM-aac gtc agg gtc ttc c-BHQ1)-3' as substrate measured every 55 secs for 8 mins by fluorimetric assay
[2] = Cytotoxicity against HEK293 cells after 72 hrs by MTT assay; type: cell-based; settings: human
How it was run: (§1)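 Cells seeded at ~2000 per well and grown 24 h at 37 °C, 5% CO2 in IMDM with 10% FBS plus penicillin/streptomycin. Then exposed to the compound (1 to 100 µM) for 72 h. Viability read by MTT as A570 versus DMSO control. CC50 interpolated from the dose-response curve. Mean ± SD of triplicates.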

[3] = system: A549; assay: Potentiation of topotecan-induced cytotoxicity against human A549 cells assessed as topotecan CC50 at 1 uM after 72 hrs by MTT assay (reference value: 111 +/- 27 nM); type: functional; settings: A549, 72 h
[4] = Cytotoxicity against human A549 cells after 72 hrs by MTT assay; type: cell-based; how it was run: as §1
[5] = system: Tdp1; assay: Selectivity index, ratio of CC50 for human A549 cells to IC50 for recombinant Tdp1 (unknown origin) using 5'-(5,6 FAM-aac gtc agg gtc ttc c-BHQ1)-3' as substrate; type: toxicity; settings: A549 cells (CC50) and recombinant Tdp1 (IC50), probe 5'-(5,6 FAM-aac gtc agg gtc ttc c-BHQ1)-3'
[6] = system: Tdp1; assay: Selectivity index, ratio of CC50 for HEK293 cells to IC50 for recombinant Tdp1 (unknown origin) using 5'-(5,6 FAM-aac gtc agg gtc ttc c-BHQ1)-3' as substrate; type: toxicity; settings: human, HEK293 cells (CC50) and recombinant Tdp1 (IC50), probe 5'-(5,6 FAM-aac gtc agg gtc ttc c-BHQ1)-3'
[7] = molecular target: T1, Tyrosyl-DNA phosphodiesterase 1; assay: Inhibition of recombinant Tdp1 (unknown origin) using 5'-([32P]-aac gtc agg gtc ttc c-BHQ1)-3' as substrate measured after 20 mins by electrophoresis method
[8] = molecular target: T1, Tyrosyl-DNA phosphodiesterase 1; assay: Inhibition of recombinant Tdp1 (unknown origin) using 5'-([32P]-aac gtc agg gtc ttc c-tyrosine)-3' as substrate measured after 5 mins by electrophoresis method
[9] = system: A549; assay: Potentiation of topotecan-induced cytotoxicity against human A549 cells assessed as fold reduction in topotecan CC50 at 1 uM after 72 hrs by MTT assay relative to topotecan alone; type: functional
How it was run: (§2)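 A-549 or HEK-293 cells (~2000/well) preincubated 24 h at 37 °C in IMDM with 10% FBS, penicillin/streptomycin, 5% CO2. Then treated with varied topotecan concentrations with or without inhibitor at 1 µM for 72 h. Viability read by MTT (A570) against DMSO control. Topotecan CC50 interpolated from dose-response curves, mean ± SD of triplicates.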

[10] = system: HEK293; assay: Potentiation of topotecan-induced cytotoxicity against HEK293 cells assessed as fold reduction in topotecan CC50 at 1 uM after 72 hrs by MTT assay relative to topotecan alone; type: cell-based; settings: human, hek293, 72 h; how it was run: as §2

T1 sequence (Q9NUW8 whole entry): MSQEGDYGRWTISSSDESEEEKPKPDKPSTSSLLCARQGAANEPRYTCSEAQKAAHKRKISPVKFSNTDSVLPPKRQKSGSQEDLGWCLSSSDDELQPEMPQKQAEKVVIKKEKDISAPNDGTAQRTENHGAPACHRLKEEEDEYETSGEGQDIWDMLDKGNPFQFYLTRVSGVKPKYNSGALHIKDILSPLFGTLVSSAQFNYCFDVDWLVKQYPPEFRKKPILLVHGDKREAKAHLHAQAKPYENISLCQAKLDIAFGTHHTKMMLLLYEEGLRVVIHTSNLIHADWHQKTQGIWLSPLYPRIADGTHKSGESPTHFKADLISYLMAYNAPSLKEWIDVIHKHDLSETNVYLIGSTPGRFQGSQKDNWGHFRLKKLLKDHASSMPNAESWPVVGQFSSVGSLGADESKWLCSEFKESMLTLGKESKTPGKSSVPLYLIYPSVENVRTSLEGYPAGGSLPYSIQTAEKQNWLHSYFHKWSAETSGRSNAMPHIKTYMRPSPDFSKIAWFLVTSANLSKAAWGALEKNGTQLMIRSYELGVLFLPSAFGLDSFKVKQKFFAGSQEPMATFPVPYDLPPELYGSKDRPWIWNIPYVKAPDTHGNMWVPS

For `COc1ccccc1/C=C1\Oc2c(C)c(O)c3c(c2C1=O)OC1=CC(O)=C(C(C)=O)C(=O)[C@@]13C`, the IC50 [1] was 390 nM.

Work on `CC(=O)C1=C(O)C=C2Oc3c4c(c(C)c(O)c3[C@@]2(C)C1=O)O/C(=C\c1ccc(Br)cc1)C4=O` yielded a CC50 at 72 h [2] of 14600 nM, a CC50 [3] of 162 nM and a CC50 at 72 h [4] of 10000 nM. It also gave a selectivity ratio [5] of 66.7 and a selectivity ratio [6] of 97.3.

Molecule `CC(=O)C1=C(O)C=C2Oc3c4c(c(C)c(O)c3[C@@]2(C)C1=O)O/C(=C\c1ccncc1)C4=O` has an IC50 [1] of 810 nM.

With `CC(=O)C1=C(O)C=C2Oc3c4c(c(C)c(O)c3[C@@]2(C)C1=O)O/C(=C\c1cccnc1)C4=O` the IC50 [1] was 450 nM.

`CC(=O)C1=C(O)C=C2Oc3c4c(c(C)c(O)c3[C@@]2(C)C1=O)O/C(=C\c1sccc1C)C4=O` gave an IC50 [1] of 630 nM.

`CC(=O)C1=C(O)C=C2Oc3c4c(c(C)c(O)c3[C@@]2(C)C1=O)O/C(=C\c1ccccc1)C4=O` showed an IC50 [1] of 720 nM.

Molecule `CC(=O)C1=C(O)C=C2Oc3c4c(c(C)c(O)c3[C@@]2(C)C1=O)O/C(=C\c1ccc(C)s1)C4=O` has an IC50 [1] of 840 nM.

`CC(=O)C1=C(O)C=C2Oc3c4c(c(C)c(O)c3[C@@]2(C)C1=O)O/C(=C\c1ccccn1)C4=O` gave an IC50 [1] of 860 nM.

`CC(=O)C1=C(O)C=C2Oc3c4c(c(C)c(O)c3[C@@]2(C)C1=O)O/C(=C\c1ccc(Cl)cc1)C4=O` showed an IC50 [1] of 1220 nM.

`CC(=O)C1=C(O)C=C2Oc3c4c(c(C)c(O)c3[C@@]2(C)C1=O)O/C(=C\c1ccc(O)cc1)C4=O` gave an IC50 [1] of 1590 nM.

For `CC(=O)C1=C(O)C=C2Oc3c4c(c(C)c(O)c3[C@@]2(C)C1=O)O/C(=C\c1cc(Br)cc(Br)c1)C4=O`, the IC50 [7] was 640 nM, the IC50 [1] was 530 nM and the IC50 [8] was 4000 nM.

`CC(=O)C1=C(O)C=C2Oc3c4c(c(C)c(O)c3[C@@]2(C)C1=O)O/C(=C\c1cc(Br)cs1)C4=O` showed an IC50 [1] of 600 nM.

With `CC(=O)C1=C(O)C=C2Oc3c4c(c(C)c(O)c3[C@@]2(C)C1=O)O/C(=C\c1ccc(Br)s1)C4=O` the CC50 at 72 h [2] was 15700 nM, the CC50 [3] was 47 nM and the “fold change (FC)” value [9] was 2. For the same molecule, the IC50 [1] was 63 nM, the CC50 at 72 h [4] was 8700 nM and the fold change (FC) [10] was 2 to 4. It also gave a selectivity ratio [5] of 138 and a selectivity ratio [6] of 249.

Work on `CC(=O)C1=C(O)C=C2Oc3c4c(c(C)c(O)c3[C@@]2(C)C1=O)O/C(=C\c1ccc(F)cc1)C4=O` yielded an IC50 [1] of 980 nM.

In the case of `CC(=O)C1=C(O)C=C2Oc3c4c(c(C)c(O)c3[C@@]2(C)C1=O)O/C(=C\c1ccc[nH]1)C4=O`, the IC50 [1] is reported as 3650 nM.

With `CC(=O)C1=C(O)C=C2Oc3c4c(c(C)c(O)c3[C@]2(C)C1=O)O/C(=C\c1ccc(Br)s1)C4=O` the IC50 [1] was 81 nM.

Work on `COc1ccc(/C=C2\Oc3c(C)c(O)c4c(c3C2=O)OC2=CC(O)=C(C(C)=O)C(=O)[C@@]24C)cc1` yielded a CC50 at 72 h [2] of 15800 nM, a CC50 [3] of 90 nM and an IC50 [1] of 340 nM. The CC50 at 72 h [4] was 8300 nM, the selectivity ratio [5] was 24.4 and the selectivity ratio [6] was 46.5.

In the case of `CC(=O)C1=C(O)C=C2Oc3c4c(c(C)c(O)c3[C@@]2(C)C1=O)O/C(=C\c1ccco1)C4=O`, the IC50 [1] is reported as 5500 nM.

Work on `COc1ccc(/C=C2\Oc3c(C)c(O)c4c(c3C2=O)OC2=CC(O)=C(C(C)=O)C(=O)[C@@]24C)cc1OC` yielded an IC50 [1] of 1020 nM.

In the case of `CC(=O)C1=C(O)C=C2Oc3c4c(c(C)c(O)c3[C@@]2(C)C1=O)O/C(=C\c1ccc(C)o1)C4=O`, the CC50 at 72 h [2] is reported as greater than 50000 nM, the CC50 [3] is reported as 40 nM and the “fold change (FC)” value [9] is reported as 2. It also gave an IC50 [1] of 160 nM, a CC50 at 72 h [4] greater than 50000 nM and a selectivity ratio [5] greater than 300. For the same molecule, the selectivity ratio [6] was greater than 300.

In the case of `CC(=O)C1=C(O)C=C2Oc3c4c(c(C)c(O)c3[C@@]2(C)C1=O)O/C(=C\C1CCCCC1)C4=O`, the IC50 [1] is reported as greater than 15000 nM.

In the case of `CC(=O)C1=C(O)C=C2Oc3c4c(c(C)c(O)c3[C@@]2(C)C1=O)O/C(=C\c1cc(C(C)(C)C)cc(C(C)(C)C)c1O)C4=O`, the CC50 at 72 h [2] is reported as 14500 nM, the CC50 [3] is reported as 558 nM and the IC50 [1] is reported as 25 nM. For the same molecule, the CC50 at 72 h [4] was 6800 nM and the selectivity ratio [5] was 272.

`CC(=O)C1=C(O)C=C2Oc3c4c(c(C)c(O)c3[C@@]2(C)C1=O)O/C(=C\c1ccsc1)C4=O` showed an IC50 [1] of 3300 nM.

`CC(=O)C1=C(O)C=C2Oc3c4c(c(C)c(O)c3[C@@]2(C)C1=O)O/C(=C\c1cccs1)C4=O` gave an IC50 [1] of 900 nM.

With `CC(=O)C1=C(O)C=C2Oc3c4c(c(C)c(O)c3[C@@]2(C)C1=O)O/C(=C\c1ccoc1)C4=O` the IC50 [1] was 6730 nM.

Molecule `CC(=O)C1=C(O)C=C2Oc3c4c(c(C)c(O)c3[C@@]2(C)C1=O)O/C(=C\c1cccc(Br)c1)C4=O` has a CC50 at 72 h [2] of 14500 nM, a CC50 [3] of 132 nM and an IC50 [1] of 232 nM. For the same molecule, the CC50 at 72 h [4] was 11400 nM, the selectivity ratio [5] was 49.1 and the selectivity ratio [6] was 62.5.

Work on `CC(=O)C1=C(O)C=C2Oc3c4c(c(C)c(O)c3[C@]2(C)C1=O)O/C(=C\c1cc(C(C)(C)C)cc(C(C)(C)C)c1O)C4=O` yielded an IC50 [1] of 64 nM.

For `CC(=O)C1=C(O)C=C2Oc3c4c(c(C)c(O)c3[C@@]2(C)C1=O)O/C(=C\c1ccccc1Br)C4=O`, the CC50 at 72 h [2] was 15900 nM, the CC50 [3] was 48 nM and the “fold change (FC)” value [9] was 2. It also gave an IC50 [1] of 230 nM, a CC50 at 72 h [4] of 4560 nM and a selectivity ratio [5] of 19.8. For the same molecule, the selectivity ratio [6] was 69.1.

For `COc1ccc(/C=C2\Oc3c(C)c(O)c4c(c3C2=O)OC2=CC(O)=C(C(C)=O)C(=O)[C@@]24C)c(OC)c1OC`, the CC50 at 72 h [2] was 20000 nM, the CC50 [3] was 48 nM and the “fold change (FC)” value [9] was 2. The IC50 [1] was 340 nM, the CC50 at 72 h [4] was 4600 nM and the selectivity ratio [5] was 13.5. The selectivity ratio [6] was 58.8.
